Assay outcomes deposited in PubChem by The Scripps Research Institute Molecular Screening Center.
Hits are enriched below; roughly 2.4% of the tested compounds scored in any of these assays.
MC4R antag cAMP: blocks human MC4R cAMP signaling; inhibition, % at 6.5 µM; hit rate 0.48% among 360,000; AID 540295; P32245; MC4R-expressing cells, MTII-stimulated cAMP, LANCE TR-FRET;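 active = inhibition above its plate's cutoff, the mean of tested wells on that plate plus 3 SD, cut at about 29% in these data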;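 note: 0% = Melanotan II alone and 100% = Melanotan II plus saturating MCL0020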
Target sequence (P32245 whole entry, looked up): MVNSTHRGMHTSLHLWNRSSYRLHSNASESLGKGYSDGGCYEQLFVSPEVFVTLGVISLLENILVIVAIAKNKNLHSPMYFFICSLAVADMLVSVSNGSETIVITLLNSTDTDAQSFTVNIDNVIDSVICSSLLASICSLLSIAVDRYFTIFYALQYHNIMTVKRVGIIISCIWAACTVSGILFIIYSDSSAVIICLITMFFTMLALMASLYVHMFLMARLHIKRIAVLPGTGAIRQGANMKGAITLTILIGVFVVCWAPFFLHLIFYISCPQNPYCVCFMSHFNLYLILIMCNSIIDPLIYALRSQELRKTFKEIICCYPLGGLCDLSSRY
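system = U2OS cells with stable human MC4R expression | also added = Melanotan II challenge after compound preincubation | dosing = one concentration, 6.5 µM nominal | incubation = compound 30 min, challenge 1 h, detection 1 h | measured by = TR-FRET with Eu-cAMP and labeled anti-cAMP, 671 nm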
MOR-DOR ag: agonists of human mu-delta opioid receptor heterodimerization; hit rate 0.3% among 340,000; AID 504326; cells, OPRM1-OPRD1 heterodimerization, luminescence; activation, % at 9.3 µM; in the data active = activation above about 18%;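 note: 0% = vehicle-treated cells and 100% = reference agonist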
HTR5A ag ctr: HTR5A agonism, opioid heterodimer counter-screen; P47898; HTR5A agonist assay, luminescence, cell-based; activation, % at 9.3 µM; hit rate 0.61% among 340,000; in the data active = activation mostly above about 9.5%, no sharp cut-off; inactive = mostly below about 7.6%;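 note: 0% = cells with vehicle only and 100% = reference agonist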
Target sequence (P47898 whole entry, looked up): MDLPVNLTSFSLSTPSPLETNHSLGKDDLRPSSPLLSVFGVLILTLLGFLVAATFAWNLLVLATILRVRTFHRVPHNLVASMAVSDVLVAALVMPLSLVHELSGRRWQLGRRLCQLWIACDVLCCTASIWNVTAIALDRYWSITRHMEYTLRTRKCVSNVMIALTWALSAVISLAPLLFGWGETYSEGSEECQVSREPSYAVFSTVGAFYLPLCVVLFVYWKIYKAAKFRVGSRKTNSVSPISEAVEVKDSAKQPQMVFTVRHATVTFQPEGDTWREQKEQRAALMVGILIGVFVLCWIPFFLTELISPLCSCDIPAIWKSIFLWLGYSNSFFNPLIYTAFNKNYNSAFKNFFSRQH
MC4R barr agon: agonists of human melanocortin 4 receptor (MC4R) beta-arrestin; P32245; AID 540308; U2OS MC4R beta-arrestin complementation, luminescence; percent of melanotan II response, DMSO zero; hit rate 0.98% among 360,000; activation, % at 8.9 µM;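 active = activation above a per-plate cutoff, the mean activation of sample wells on that plate plus 3 SD, cut at about 8% in these data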
OPRM1-OPRD1 inv: mu-delta opioid heterodimer inverse agonism. hit rate 0.21% among 340,000. cell-based MOR-DOR heterodimer luminescence. AID 504357. P35372+P41143. inhibition, % at 9.3 µM; in the data active = inhibition above about 22%, passing the limit was not always enough;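 note: 0% = cells with DMSO and 100% = wells without cells with DMSO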
HTR5A inv ag: inverse agonist of human HTR5A in OPRM1-OPRD1 counter-screen | P47898 | HTR5A cell line, luminescence, inverse agonism | inhibition, % at 9.3 µM | hit rate 0.083% among 340,000 | AID 504634; in the data active = inhibition mostly above about 23%, no sharp cut-off; inactive = mostly below about 18%;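 note: 0% = cells with DMSO and 100% = no-cell wells with DMSO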
MOR-DOR inv conf: OPRM1-OPRD1 heterodimer inverse agonism, confirmation. shares compounds with OPRM1-OPRD1 inv. cells expressing OPRM1/OPRD1 heterodimer, luminescence. inhibition, % at 9.3 µM. hit rate 20% among 580; in the data active = inhibition above about 32%;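 note: 0% = cells with DMSO and 100% = wells lacking cells with DMSO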
HTR5A inv ctr2: HTR5A inverse agonism, opioid heterodimer counter-screen; shares compounds with OPRM1-OPRD1 inv; HTR5A-expressing cells, luminescence; inhibition, % at 9.3 µM; 580 tested, under 10 active; AID 504914; call rule not given here;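 note: 0% = cells with DMSO and 100% = no-cell wells with DMSO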
* = called active by the depositor; i = inactive; / = no result shown.

SMILES | MC4R antag cAMP | MOR-DOR ag | HTR5A ag ctr | MC4R barr agon | OPRM1-OPRD1 inv | HTR5A inv ag | MOR-DOR inv conf | HTR5A inv ctr2
CCC(OC(=O)C(C)N1C(=O)C(=O)c2ccccc21)C(=O)Nc1ccccc1OC (stereo not drawn) | -16 | -8 | -4 | -1 | 48* | 2 | 10 | 4
CN(C1CCS(=O)(=O)C1)S(=O)(=O)c1cccc2nsnc12 (stereo not drawn) | -5 | -2 | 0 | -1 | 8 | -1 | / | /
Cc1ccc2oc(/N=C(\N)NC(=O)C(C)(C)C)nc2c1 | -2 | -9 | -9 | 3 | 45* | 14 | 19 | -11
Cc1ccc(S(=O)(=O)N=Nc2c(O)[nH]c3ccccc23)cc1 | 3 | -8 | -4 | -2 | 50* | 12 | 1 | 17
CC1(C)C(c2ccccc2)=NC(c2ccc(F)cc2)N1O (stereo not drawn) | 6 | -5 | 4 | -2 | 29* | -5 | -13 | -57
Cc1ccccc1Cn1c(=O)n(CCCC(=O)NCc2ccco2)c(=O)c2sccc21 | 7 | 1 | 3 | 1 | -9 | -20 | / | /
O=C(NNc1ccccc1)c1ccc(Cl)c(Cl)c1 | 3 | -9 | -2 | -3 | 40* | 8 | 54* | 14
Cc1cccc(C)c1OC(=O)CCN1C(=O)C2C3C=CC(C4CC34)C2C1=O (stereo not drawn) | 4 | 1 | -1 | 1 | -9 | 2 | / | /
CC1(C)CC(=O)C=C(c2ccc3c(c2)OCO3)C1 | -7 | -1 | 7 | 0 | 4 | -20 | / | /
COc1cccc([C@@H]2Oc3ccc(OC)cc3C(=O)[C@H]2O)c1 | 1 | -6 | -3 | -1 | 35* | 4 | 19 | 9
Cn1nnc(NC(=S)NC(=O)c2cccc3c(Br)cccc23)n1 | 2 | -6 | -4 | -4 | 33* | 18 | -4 | -5
C[C@H](NC(=O)c1nc[nH]c1C(=O)N1CCNCC1)C(=O)OCc1ccccc1 | 10 | -2 | -1 | -1 | 13 | 2 | / | /
C/C=C/c1ccc2c(c1)O[C@H](CN(C)CC1CCOCC1)[C@@H](C)CN([C@H](C)CO)S2(=O)=O | 2 | / | / | -1 | / | / | / | /
Cc1c(C(=O)N(Cc2ccccc2)C2CCS(=O)(=O)C2)oc2ccccc12 (stereo not drawn) | 7 | 2 | 13 | 0 | -13 | -41 | / | /
COc1ccc(CN2C(=O)C(CC(C)C)Nc3ncnc(N4CCN(c5ccccc5)CC4)c32)cc1 (stereo not drawn) | -2 | -2 | 0 | -1 | 14 | -16 | / | /
Cc1c(C(=O)NC(=S)Nc2cccnc2)cccc1[N+](=O)[O-] | -1 | -7 | 0 | -6 | 35* | 31 | -201 | -39
CCn1cc(CN2CCC(n3nccc3NC(=O)CCOc3ccccc3)CC2)cn1 | 7 | 10 | 1 | -1 | -56 | 8 | / | /
O=C(NNC(=S)NC(=O)C12CC3CC(CC(C3)C1)C2)c1ccncc1 | 0 | -7 | -7 | -4 | 42* | 6 | 14 | -5
COCC(C)OC(=O)c1c(N)n(CC(C)C)c2nc3ccccc3nc12 (stereo not drawn) | -4 | -11 | 8 | 0 | 59* | 3 | 37* | 12
Cc1ccc(C(=O)COC(=O)CN2C(=O)C3CC=CCC3C2=O)cc1[N+](=O)[O-] (stereo not drawn) | 0 | -9 | -4 | 1 | 50* | 1 | 48* | 20
O=S(=O)(Nc1cccc2cccnc12)c1ccccc1 | 0 | -8 | -4 | -4 | 47* | 9 | -33 | 12
Cc1ccc2[nH]c3c(=O)n(N)c(C)nc3c2c1 | -11 | / | / | 1 | / | / | / | /
O=C(c1cccs1)N(Cc1ccco1)C1CCS(=O)(=O)C1 (stereo not drawn) | 2 | -2 | 0 | -2 | 13 | 27 | / | /
O=C(CNCCO)N1CCc2ccccc21 | 0 | -2 | -2 | -1 | 9 | 12 | / | /
C/C(Nc1ccc(Cl)c(Cl)c1)=C1/CCOC1=O | 4 | / | / | -1 | / | / | / | /
SMILES | MC4R antag cAMP | MOR-DOR ag | HTR5A ag ctr | MC4R barr agon | OPRM1-OPRD1 inv | HTR5A inv ag | MOR-DOR inv conf | HTR5A inv ctr2
CC1COC(=O)C(NNc2ccc(Cl)c(Cl)c2)=N1 (stereo not drawn) | -11 | -6 | 10 | -3 | 30* | -29 | 13 | 2
Cc1cccc2c1NC(=O)C2=Nc1ccc(Cl)cc1 | 1 | -11 | -5 | 1 | 55* | 2 | 45* | 17
Cc1nc2c3ccccc3n(CC(=O)c3ccc(F)cc3)c(=O)n2n1 | 15 | -6 | -8 | -1 | 31* | 24 | i | -19
O=S(=O)(NCc1ccccc1Cl)c1cccs1 | 2 | -3 | 8 | -1 | 16 | 9 | / | /
CC(Oc1ccccc1)C(=O)N=Nc1c(O)[nH]c2ccc([N+](=O)[O-])cc12 (stereo not drawn) | 14 | -6 | -4 | -2 | 45* | 10 | 17 | -8
COc1ccc(NC(=O)Cc2ccc(Cl)c(Cl)c2)cn1 | 3 | 1 | 0 | 1 | -4 | 17 | / | /
COC(=O)c1cc2cc(Cl)ccc2nc1SC | -8 | 3 | -2 | 1 | -13 | -18 | / | /
NS(=O)(=O)c1ccc(CCNC(=O)COC(=O)C2COc3ccccc3O2)cc1 (stereo not drawn) | 10 | -2 | -1 | 0 | 9 | -29 | / | /
COc1ccc(N=Cc2[nH]c3ccccc3c2O)cc1 | -8 | -4 | 1 | -1 | 30* | 22 | -70 | 4
CCOC(=O)c1ccccc1OC(=O)NNc1ccccc1 | 8 | -7 | -6 | -2 | 37* | 22 | -18 | -6
Cc1ccc(C(=O)COC(=O)CN2C(=O)C3C4CCC(C4)C3C2=O)cc1[N+](=O)[O-] (stereo not drawn) | 5 | -9 | -6 | -1 | 53* | 23 | -32 | 5
COc1ccc(NS(=O)(=O)c2ccc3ccccc3c2)c2ncccc12 | 1 | -7 | -5 | -3 | 39* | 12 | 10 | -11
O=C(CCCOC(=O)c1cccnc1Cl)c1ccc(Br)cc1 | 3 | 3 | 3 | 0 | -14 | -11 | / | /
CCCCCCC[C@@H](C/C=C/CCC(=O)N(C)C/C(=C/Cl)C/C(=C\C(=O)N1CC(OC)=CC1=O)OC)OC | 24 | -8 | 0 | -2 | 39* | -1 | -22 | -120
